These results are taken from publication PMC7126014 (Fitoterapia, 2010).

Experiment [1] has as its system human rotavirus (Wa-1 strain). The experiment in a line: Antirotavirus activity by cytopathic effect. Format: cell-based. Conditions: non-cytotoxic concentrations. In short, it runs like this: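 MA104 cells grown in 199 medium with 10% fetal bovine serum, penicillin G, streptomycin and amphotericin B at 37 °C, 5% CO2, were infected with human rotavirus Wa-1, which had been propagated in MA104 cells with trypsin (5 μg/ml) and titred as TCID50/ml. Test compound was dissolved in 1% DMSO in 199 medium and filter-sterilised. Read-out was cytopathic-effect inhibition. IC50 came from linear regression of concentration–effect curves, as the mean of three independent experiments.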

For the next experiment, the system named is rotavirus. The conditions noted are these: rotavirus infection in vitro; cited from earlier work.

As for `C[C@@H]1O[C@@H](OC[C@H]2O[C@@H](Oc3c(-c4ccc(O)c(O)c4)oc4cc(O)cc(O)c4c3=O)[C@H](O)[C@@H](O)[C@@H]2O)[C@H](O)[C@H](O)[C@H]1O` [compound 45, rutin], in experiment [1], the “antiviral (antirotavirus) activity in words” value is listed as “did not provide antiviral activity”. The “inhibitory effect on rotavirus infection in words” value with rotavirus is listed as “low inhibitory effect”.
For `COc1ccc(-c2cc(=O)c3c(O)cc(O[C@@H]4O[C@H](CO[C@@H]5O[C@@H](C)[C@H](O)[C@@H](O)[C@H]5O)[C@@H](O)[C@H](O)[C@H]4O)cc3o2)cc1O` [dosmin], the IC50 in the experiment with rotavirus is 10 µM.
Take `COc1ccc([C@@H]2CC(=O)c3c(O)cc(O[C@@H]4O[C@H](CO[C@@H]5O[C@@H](C)[C@H](O)[C@@H](O)[C@H]5O)[C@@H](O)[C@H](O)[C@H]4O)cc3O2)cc1O` [hesperidin]: in the experiment with rotavirus, the IC50 was 10 µM.
